Calls of active or inactive are those of the source.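 The calls were made as follows, unless noted: active = mean duplicate activation above the buffer control mean plus 5 SD of those controls; inactive = the rest.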
What was measured:
[1] = nonspecific flux increase, KCNQ1-free cells – parental CHO cells, counter-screen for KCNQ1 potentiator project (AID 493006;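 active = duplicate-averaged activation above buffer control mean plus 5 SD of those controls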); conditions: parental CHO-K1 cells, FluxOR thallium flux, at 10 µM; hits give high values
In short: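 Assay system: Untransfected host CHO-K1 cells with FluxOR thallium dye | Probe or stimulus: Potassium/thallium depolarization pulse | Schedule: Overnight 37 °C plating, 90 min RT dye, 20 min compound | Detection: Kinetic thallium-flux fluorescence | Read-out: Max-minus-min fluorescence over baseline, percent of buffer-to-R-L3 span | Benchmarks: Low control buffer, high control R-L3 activator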

[2] = target: Potassium voltage-gated channel subfamily KQT member 1 (Homo sapiens) (UniProt P51787); test: enhancement of KCNQ1 channel thallium flux – FluxOR thallium flux, CHO cells, duplicates, confirmation (AID 493007;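 active = potentiation averaged over duplicate wells exceeding buffer-only control mean by more than 3 SD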;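 as to outcome: cells depolarized by a potassium plus thallium sulfate stimulus after compound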); conditions: KCNQ1 cell line, FluxOR thallium flux fluorescence, at 10 µM; hits give high values, % of reference activator effect, buffer zero
In short: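 Material: KCNQ1-expressing CHO cell line; Incubation: FluxOR dye loading 90 min, compound exposure 20 min, room temperature; Detection: FluxOR Tl+ flux fluorescence, 10 s baseline plus 110 s recording; Read-out: percent activation between buffer and R-L3 responses; Control set: buffer-only wells as 0% and R-L3 activator as 100%; Replication: duplicate wells per compound.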

[3] = target: Potassium voltage-gated channel subfamily KQT member 2 (Rattus norvegicus) (UniProt O88943); test: KCNQ2 thallium flux enhancement – KCNQ2-CHO-K1 cells, selectivity assay for KCNQ1 potentiator project (AID 493009;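 active = mean duplicate potentiation above the buffer control mean plus 5 SD of buffer wells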;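 also: assay conditions were tuned for KCNQ1 rather than KCNQ2 modulators; signal is max minus min fluorescence divided by baseline after thallium stimulus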); conditions: FluxOR thallium flux fluorescence, at 10 µM; hits give high values, scaled: buffer 0, activator control 100
[4] = target: Potassium voltage-gated channel subfamily KQT member 1 (Homo sapiens) (UniProt P51787); test: KCNQ1 activators by electrophysiology – IonWorks patch clamp, KCNQ1-CHO cells, orthogonal assay for KCNQ1 potentiator project, confirmation (AID 493184;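 active = current rise at least 3 SD above the untreated control mean in each of two repeat wells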;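 as to current potentiation: percent change of the same well's current before compound addition so 0% = no change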); conditions: automated patch clamp current, at 10 µM; hits give high values
In short: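 assay system = KCNQ1-expressing CHO cells | medium = external bath solution at pH 7.4 | probe or stimulus = 2,000 ms depolarization, -90 to +40 mV | compound dosing = 10 µM final, single point | measured by = automated voltage clamp, amphotericin B perforated patch | measure = percent current increase versus pre-compound level | replication = duplicates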

[5] = target: Potassium voltage-gated channel subfamily E member 1 (Homo sapiens) + Potassium voltage-gated channel subfamily KQT member 1 (Homo sapiens) (UniProt P15382+P51787); test: KCNQ1-E1 channel activation – thallium flux, CHO-K1 KCNQ1/E1 cells, selectivity assay for KCNQ1 potentiator project, confirmation (AID 493186); conditions: FluxOR thallium flux, at 10 µM; hits give high values
In short: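 Test system – CHO-K1 cells with KCNQ1/E1 · Measured by – FluxOR Tl+ flux fluorescence, kinetic read · Controls – buffer low control, R-L3 high control · Times – dye 90 min, compound 20 min, room temperature · Replication – duplicate wells per compound · Doses – one test concentration · Evaluation – fluorescence rise relative to baseline, as percent of R-L3 response above buffer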

Chain of Potassium voltage-gated channel subfamily E member 1 (Homo sapiens) + Potassium voltage-gated channel subfamily KQT member 1 (Homo sapiens) (P51787 whole entry, looked up): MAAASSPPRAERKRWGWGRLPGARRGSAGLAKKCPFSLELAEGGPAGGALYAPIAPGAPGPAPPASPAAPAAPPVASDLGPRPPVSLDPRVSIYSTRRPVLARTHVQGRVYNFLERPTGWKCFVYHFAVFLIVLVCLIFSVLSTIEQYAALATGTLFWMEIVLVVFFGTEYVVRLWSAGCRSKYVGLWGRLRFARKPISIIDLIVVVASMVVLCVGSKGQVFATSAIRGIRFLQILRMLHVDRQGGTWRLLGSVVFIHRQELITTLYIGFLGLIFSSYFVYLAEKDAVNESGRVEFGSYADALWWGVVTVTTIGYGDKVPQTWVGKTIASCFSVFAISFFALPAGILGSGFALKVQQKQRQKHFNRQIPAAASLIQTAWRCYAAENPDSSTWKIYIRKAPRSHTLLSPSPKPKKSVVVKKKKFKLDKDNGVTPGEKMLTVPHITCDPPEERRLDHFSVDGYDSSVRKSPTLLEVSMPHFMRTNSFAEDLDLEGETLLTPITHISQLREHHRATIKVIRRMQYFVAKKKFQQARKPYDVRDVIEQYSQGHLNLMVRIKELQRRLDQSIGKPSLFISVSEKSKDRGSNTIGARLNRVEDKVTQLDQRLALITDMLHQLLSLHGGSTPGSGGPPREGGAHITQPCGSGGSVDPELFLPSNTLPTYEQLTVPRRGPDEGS
Chain of Potassium voltage-gated channel subfamily KQT member 2 (Rattus norvegicus) (O88943 whole entry, looked up): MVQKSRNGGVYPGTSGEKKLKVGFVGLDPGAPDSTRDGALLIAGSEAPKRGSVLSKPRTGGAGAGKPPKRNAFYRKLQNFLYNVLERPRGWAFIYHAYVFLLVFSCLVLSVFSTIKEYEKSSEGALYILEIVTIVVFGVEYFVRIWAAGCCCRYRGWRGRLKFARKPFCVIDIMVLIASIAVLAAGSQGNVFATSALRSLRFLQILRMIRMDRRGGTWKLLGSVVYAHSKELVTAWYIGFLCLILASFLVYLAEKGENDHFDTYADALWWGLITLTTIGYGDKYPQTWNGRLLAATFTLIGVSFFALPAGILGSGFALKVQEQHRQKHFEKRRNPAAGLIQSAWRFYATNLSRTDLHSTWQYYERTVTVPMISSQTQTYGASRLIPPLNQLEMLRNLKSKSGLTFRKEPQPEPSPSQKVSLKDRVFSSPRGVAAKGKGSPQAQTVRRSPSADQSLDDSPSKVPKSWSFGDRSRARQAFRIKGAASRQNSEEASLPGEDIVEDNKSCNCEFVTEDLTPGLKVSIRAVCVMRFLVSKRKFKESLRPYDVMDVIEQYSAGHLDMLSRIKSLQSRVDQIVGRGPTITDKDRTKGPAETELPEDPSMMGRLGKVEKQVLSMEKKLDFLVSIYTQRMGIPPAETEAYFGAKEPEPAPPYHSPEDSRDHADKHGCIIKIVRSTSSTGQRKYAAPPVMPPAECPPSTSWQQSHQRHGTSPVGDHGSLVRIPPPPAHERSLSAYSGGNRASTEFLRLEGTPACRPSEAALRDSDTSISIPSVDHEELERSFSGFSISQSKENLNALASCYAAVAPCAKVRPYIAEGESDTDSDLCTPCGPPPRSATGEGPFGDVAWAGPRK
Chain of Potassium voltage-gated channel subfamily KQT member 1 (Homo sapiens) (P51787 whole entry, looked up): as the sequence (P51787 whole entry, looked up) above

SMILES | outcome [1] | potentiation [2] | outcome [3] | outcome [4] | outcome [5] | outcome [2] | current potentiation [4] | potentiation [3]
Oc1c(Br)cc(Br)cc1CNc1cccc2cccnc12 | inactive | 28.5% (active) | inactive | inactive | inactive | – | – | –
S=c1[nH]nc(COc2ccccc2)n1/N=C/c1ccc(Cl)cc1Cl | inactive | – | inactive | inactive | inactive | inactive | – | –
Cc1ccc2nc(C3CCN(S(=O)(=O)c4ccc5ccccc5c4)CC3)[nH]c2c1 | inactive | – | inactive | inactive | inactive | inactive | – | –
Cc1ccc(C)c(-n2c3nc(=O)n(C)c(=O)c-3cc3ccccc32)c1 | inactive | – | inactive | inactive | inactive | inactive | – | –
COc1ccc(NC(=S)NCCC(c2ccccc2)c2ccccc2)c(OC)c1 | inactive | 72.5% (active) | inactive | inactive | inactive | – | – | –
O=C(NNC(=S)NC(=O)c1ccc(Br)cc1)c1cccc([N+](=O)[O-])c1 | inactive | – | inactive | inactive | inactive | inactive | – | –
CCOC(=O)c1c(C)[nH]sc1=S | inactive | 18% (active) | inactive | inactive | inactive | – | – | –
Cc1ccc(OCC(=O)NNC(=S)NC(=O)C2CCCCC2)c(C)c1 | inactive | 26.5% (active) | inactive | inactive | inactive | – | – | –
CCCOc1ccc(C(=O)NNC(=S)NC(=O)c2cc(-c3ccccc3)nc3ccccc23)cc1 | inactive | 23.5% (active) | inactive | inactive | inactive | – | – | –
Cc1nc(NC(=S)NC(=O)c2ccccc2)sc1C | inactive | – | inactive | inactive | inactive | inactive | – | –
CCOC(=O)c1oc2ccc(S(=O)(=O)n3nc(-c4ccc(OC)cc4)cc3N)cc2c1C | inactive | – | inactive | – | inactive | inactive | 15.4% (active) | –
COC(=O)c1sccc1NS(=O)(=O)c1ccc(F)cc1F | inactive | – | inactive | inactive | inactive | inactive | – | –
COc1ccc(C(=O)/C=C/C(=O)N(CC(=O)NC2CCCCC2)Cc2cccs2)c(O)c1 | inactive | – | inactive | inactive | inactive | inactive | – | –
COc1ccccc1N1CCN(C(=O)C2CCN(C(=O)c3cccc(Cl)c3)CC2)CC1 | inactive | – | inactive | inactive | inactive | inactive | – | –
Cc1cccc(C(=O)NN2C(=O)C3C(c4ccccc4)C=CC(c4ccccc4)C3C2=O)c1 (stereo not given) | inactive | – | inactive | inactive | inactive | inactive | – | –
CCN(CC)S(=O)(=O)c1cccc(C(=O)N/N=C/c2cccc(O)c2O)c1 | inactive | – | inactive | inactive | inactive | inactive | – | –
CN(C(=O)c1ccc2c(c1)OCO2)C1CCCCC1 | inactive | – | inactive | inactive | inactive | inactive | – | –
CC(Sc1nncs1)C(=O)NC1CCCCC1C (stereo not given) | inactive | – | inactive | inactive | inactive | inactive | – | –
CCc1ccc(NC(=O)/C(C#N)=C/c2ccncc2)cc1 | inactive | – | inactive | inactive | inactive | inactive | – | –
O=C(CSc1nnc(NC(=O)C2CCC2)s1)Nc1ccc(N2CCOCC2)cc1 | inactive | – | inactive | inactive | inactive | inactive | – | –

SMILES | outcome [1] | potentiation [2] | outcome [3] | outcome [4] | outcome [5] | outcome [2] | current potentiation [4] | potentiation [3]
CCn1c(SCC(=O)c2cccs2)nnc1-c1cccs1 | inactive | – | inactive | inactive | inactive | inactive | – | –
COCCCN1C(=O)C(=O)/C(=C(/O)c2ccc(C)cc2)C1c1ccccc1 (stereo not given) | inactive | – | inactive | inactive | inactive | inactive | – | –
COc1cccc(/C=N/n2c(SC)nnc2-c2ccccc2)c1O | inactive | – | inactive | inactive | inactive | inactive | – | –
COc1ccc(-c2nonc2NC(=O)c2oc3ccccc3c2C)cc1OC | inactive | – | inactive | inactive | inactive | inactive | – | –
CCCCc1ccc(-c2csc(/C(C#N)=C/c3ccco3)n2)cc1 | inactive | 132% (active) | inactive | inactive | inactive | – | – | –
CCOC(=O)c1[nH]c2cc(OC)c(OC)cc2c1NC(=O)CN(C)C1CCCCC1 | inactive | 18% (active) | inactive | inactive | inactive | – | – | –
Cc1ccc(/C=N/NC(=O)c2cc(C3CC3)nc3ccccc23)o1 | inactive | 29.5% (active) | inactive | inactive | inactive | – | – | –
S=C(NCCc1ccccc1)N/N=C/C1CCCCC1 | inactive | – | inactive | inactive | inactive | inactive | – | –
COc1ccc(CC(=O)NC(=S)Nc2cccc(C)c2)cc1 | inactive | – | inactive | inactive | inactive | inactive | – | –
C=CCNC(=S)Nc1sc2c(c1C(=O)OCC)CCN(C(=O)OCC)C2 | inactive | – | inactive | inactive | inactive | inactive | – | –
O=C(CSc1nnc(-c2ccccn2)n1-c1ccc(Cl)cc1)Nc1ccc2c(c1)OCO2 | inactive | – | inactive | inactive | inactive | inactive | – | –
CS(=O)(=O)c1ccc(Cl)c(NC(=O)c2cc(S(=O)(=O)N3CCOCC3)ccc2N2CCCC2)c1 | inactive | – | inactive | inactive | inactive | inactive | – | –
S=C(Nc1ccccc1)Nc1nc2ccccc2n1CCOc1ccc(Cl)cc1 | inactive | – | inactive | inactive | inactive | inactive | – | –
CCOC(=O)c1cccc(NC(=O)CCc2nnc3ccc(N4CCCCC4)nn23)c1 | inactive | – | inactive | inactive | inactive | inactive | – | –
CCOC(=O)c1c(NC(=O)CN2CCN(C(=O)c3ccco3)CC2)sc2c1CCCC2 | inactive | 39.5% (active) | inactive | inactive | inactive | – | – | –
O=C(NC1CCCC1)C(=O)N(Cc1cccnc1)C(C(=O)NC1CCCC1)c1ccco1 (stereo not given) | inactive | 35% (active) | inactive | inactive | inactive | – | – | –
CCC1(CC)Cc2ccccc2-c2[nH]c(=S)[nH]c(=O)c21 | inactive | – | inactive | inactive | inactive | inactive | – | –
CC1CCCCC1NC(=S)NC(=O)c1sc2ccccc2c1Cl (stereo not given) | inactive | 54% (active) | inactive | inactive | inactive | – | – | –
C=CCSc1nc2c(c(=O)[nH]1)C(C(C)C)C(C#N)=C(N)O2 (stereo not given) | inactive | – | inactive | inactive | inactive | inactive | – | –
O=C(O)CCCN1C(=O)/C(=C/c2ccc(-c3nc4ccccc4s3)o2)SC1=S | inactive | 21.5% (active) | – | inactive | inactive | – | – | 143% (active)

SMILES | outcome [1] | potentiation [2] | outcome [3] | outcome [4] | outcome [5] | outcome [2] | current potentiation [4] | potentiation [3]
COc1cc(C(=O)Nc2ccc3c(c2)nc(C)n3C)cc(OC)c1OC | inactive | – | inactive | inactive | inactive | inactive | – | –
CCN(CC(=O)Nc1c(F)cccc1F)C(=O)C1CCN(C(=O)c2ccc(Cl)cc2)CC1 | inactive | – | inactive | inactive | inactive | inactive | – | –
S=c1[nH]nc(-c2ccc(Br)o2)n1Cc1ccccc1 | inactive | – | inactive | inactive | inactive | inactive | – | –
COc1ccc(-c2csc(N(CCCN(C)C)C(=O)c3ccccc3F)n2)cc1 | inactive | – | inactive | inactive | inactive | inactive | – | –
COc1ccc(C2SCC(=O)N2c2nc3ccccc3s2)cc1 (stereo not given) | inactive | – | inactive | – | inactive | inactive | 26.4% (active) | –
O=[N+]([O-])c1ccc(S(=O)(=O)CC(CN2CCCCC2)N2CCCCC2)cc1 (stereo not given) | inactive | – | inactive | inactive | inactive | inactive | – | –
CCn1c(SCC(=O)Nc2ccccc2F)nnc1-c1cnccn1 | inactive | – | inactive | inactive | inactive | inactive | – | –
CCCn1c(=O)c(C(=O)NNC(=O)c2ccc(Cl)cc2Cl)c(O)c2ccccc21 | inactive | 30% (active) | – | inactive | inactive | – | – | 154% (active)
CS(=O)(=O)N1CCc2cc(-c3csc(NC(=O)C(c4ccccc4)c4ccccc4)n3)ccc21 | inactive | – | inactive | inactive | inactive | inactive | – | –
O=C(NC(=S)Nc1cccc(Cl)c1N1CCCCC1)c1cccs1 | inactive | 54% (active) | inactive | inactive | inactive | – | – | –
O=C(NCC(c1cccs1)N1CCOCC1)C1CCN(S(=O)(=O)c2cccc(C(F)(F)F)c2)CC1 (stereo not given) | inactive | – | inactive | inactive | inactive | inactive | – | –
OCCNCc1cc(Br)ccc1OCc1ccccc1Cl | inactive | – | inactive | inactive | inactive | inactive | – | –
CCN(CC)CCNc1ncnc2c1sc1nc(N3CCCC3)c3c(c12)CC(C)(C)OC3 | inactive | – | inactive | inactive | inactive | inactive | – | –
O=C(c1ccc(-c2ccccc2)cc1)C1CCCN(C(=O)Cn2cncn2)C1 (stereo not given) | inactive | – | inactive | inactive | inactive | inactive | – | –
COc1cc(NC(=S)N2CCC(C(O)(c3ccccc3)c3ccccc3)CC2)cc(OC)c1 | inactive | 20.5% (active) | – | inactive | inactive | – | – | 156% (active)
Cc1cccc(Cn2c(O)c(N=NC(=S)Nc3ccccc3F)c3ccccc32)c1 | inactive | 22.5% (active) | – | inactive | inactive | – | – | 148% (active)
O=C(NC(=S)N1CCCCCC1)c1ccccc1Cl | inactive | 25% (active) | – | inactive | inactive | – | – | 146% (active)
CCOC(=O)c1cnn(-c2nc(SC)nc3sc4c(c23)CCCC4)c1N | inactive | 29.5% (active) | – | inactive | inactive | – | – | 142% (active)

Reference: PubChem BioAssay
